The source made the active and inactive calls. No cut-off for these calls is given here.
Legend:
[1] = Drug level in C57BL/6J mouse brain at 4 hrs post-dose by equilibrium dialysis method; format: ADME, tissue-based; conditions: in vivo
In short: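 Unbound brain level derived from brain concentration after 20 mg/kg oral dose, multiplied by unbound fraction from brain-homogenate equilibrium dialysis; given at Cmax and at 4 h.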

[2] = target: Histamine H4 receptor (Homo sapiens) (UniProt Q9H3N8); test: Agonist activity at recombinant human Gi-coupled H4 receptor expressed in HEK293T cells assessed as inhibition of forskolin-stimulated cAMP accumulation at 10 uM preincubated for 10 to 15 followed by forskolin-stimulation by Glo-sensor assay; format: functional, cell-based
Mus musculus [3] = test: Anti-obesity activity in high fat diet-induced obese C57BL/6J mouse model assessed as change in HDL level at 10 to 20 mg/kg, po measured after 6 weeks; format: functional, organism-based
In short: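 At the end of treatment (six weeks HFD, four weeks db/db), mice euthanized with avertin 350 mg/kg. Blood taken by cardiac puncture into 3.8% sodium citrate. Plasma separated at 4000 rpm and stored at -80 °C. TG, TC, HDLc and LDLc measured on a bio-analyzer.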

[4] = target: D(3) dopamine receptor (Homo sapiens) (UniProt P35462); test: Antagonist activity at D3 receptor (unknown origin)
[5] = target: T1, 5-hydroxytryptamine receptor 2C (Homo sapiens) (UniProt P28335); test: Antagonist activity at 5HT2CR (unknown origin) expressed in HEK293 cells harboring luc2P/NFAT-RE plasmid at 10 uM after 6 to 8 hrs by luciferase reporter gene assay; format: cell-based
T1 sequence (whole entry): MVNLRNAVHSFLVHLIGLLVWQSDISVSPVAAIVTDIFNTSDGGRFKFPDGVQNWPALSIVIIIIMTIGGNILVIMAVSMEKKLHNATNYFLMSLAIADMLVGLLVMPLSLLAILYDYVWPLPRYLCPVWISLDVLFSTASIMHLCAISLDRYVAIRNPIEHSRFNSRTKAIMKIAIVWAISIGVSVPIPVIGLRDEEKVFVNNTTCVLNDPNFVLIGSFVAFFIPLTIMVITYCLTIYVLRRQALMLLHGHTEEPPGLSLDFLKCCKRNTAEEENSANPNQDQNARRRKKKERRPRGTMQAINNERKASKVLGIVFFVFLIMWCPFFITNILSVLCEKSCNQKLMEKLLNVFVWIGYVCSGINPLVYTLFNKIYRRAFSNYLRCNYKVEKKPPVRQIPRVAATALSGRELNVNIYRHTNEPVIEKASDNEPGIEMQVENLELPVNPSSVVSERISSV
In short: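 NFAT-RE luciferase assay in HEK293T cells transiently co-transfected with luc2P/NFAT-RE plasmid and receptor plasmid. Cells plated in DMEM and incubated overnight at 37 °C, 5% CO₂. Compounds and reference ligands applied for 6-8 h. Luciferase read after adding Bright-Glo substrate (1 mg/ml final).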

[6] = Protein binding in C57BL/6J mouse plasma by equilibrium dialysis method; format: ADME, cell-free; conditions: read-out: PPB (converted)
In short: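 Plasma protein binding and unbound fraction in mouse brain tissue homogenate measured by equilibrium dialysis.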

[7] = target: D(1B) dopamine receptor (Homo sapiens) (UniProt P21918); test: (§1) Antagonist activity at Gs-coupled D5 receptor (unknown origin) expressed in HEK293T cells assessed as reduction in histamine-induced inhibition of forskolin-stimulated cAMP accumulation preincubated for 10 to 15 followed by histamine addition for 10 mins and subsequent forskolin-stimulation by Glo-sensor assay; format: functional, cell-based
Mus musculus [8] = test: Anti-obesity activity in high fat diet-induced obese C57BL/6J mouse model assessed as reduction in body weight at 10 mg/kg, po measured up to 39 days; format: functional, organism-based
[9] = target: D(2) dopamine receptor (Homo sapiens) (UniProt P14416); test: as §1, with “Gi-coupled D2” for “Gs-coupled D5”; format: functional, cell-based
[10] = Tmax in C57BL/6J mouse brain at 20 mg/kg, po by LC-MS/MS analysis; format: ADME, organism-based
In short: (§2)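 Male C57BL/6J mice (6-8 weeks, 20 ± 5 g) fasted overnight (12-16 h) got a single 20 mg/kg oral dose as 2.5 mg/mL suspension in 1% w/v gum acacia; n=5 per time point. Serum and brain (PBS homogenate 1:6 w/v) sampled up to 24 h. Parent and demethylated metabolite quantified by LC-MS/MS after liquid-liquid extraction (C18, MRM, phenacetin internal standard; linear 0.25-200 ng/mL). Two-compartment open model fit.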

[11] = Apparent volume of distribution in C57BL/6J mouse brain at 20 mg/kg, po by LC-MS/MS analysis; format: ADME, organism-based; in short: as §2
[12] = Ratio of AUClast in C57BL/6J mouse serum assessed as 4-(2-Amino-8-methyl-5,6,7,8-tetrahydroquinazolin-4-yl)phenol level to AUClast in C57BL/6J mouse serum; format: ADME
In short: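 Male C57BL/6J mice (6–8 weeks) were fasted 12–16 h, then given a single oral dose of 20 mg/kg as a 2.5 mg/mL suspension in 1% gum acacia/water (n=5 per time point). Serum and brain (homogenised 1:6 in PBS) were sampled up to 24 h. Parent and demethylated metabolite were measured by LC-MS/MS (range 0.25–200 ng/mL). AUC ran to the last observation.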

[13] = AUClast in C57BL/6J mouse brain assessed as 4-(2-Amino-8-methyl-5,6,7,8-tetrahydroquinazolin-4-yl)phenol level at 20 mg/kg, po by LC-MS/MS analysis; format: ADME, organism-based; parameters: dose 20 mg/kg, time 0 - last, route oral; conditions: in vivo
In short: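 Male C57BL/6J mice, 6-8 weeks, 20 ± 5 g, fasted overnight (12-16 h), n = 5 per time point. Single 20 mg/kg oral dose given by feeding needle as a 2.5 mg/mL suspension in 1% w/v gum acacia and water. Serum and brain (homogenized 1:6 w/v in PBS) sampled up to 24 h. Liquid-liquid extraction, then LC-MS/MS in positive MRM mode with phenacetin as internal standard. Linear range 0.25-200 ng/mL. Non-compartmental and compartmental analysis.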

[14] = Cmax in C57BL/6J mouse brain at 20 mg/kg, po by LC-MS/MS analysis; format: ADME, organism-based; parameters: dose 20 mg/kg, route oral; conditions: in vivo; in short: as §2

D(3) dopamine receptor (Homo sapiens), sequence (P35462 whole entry): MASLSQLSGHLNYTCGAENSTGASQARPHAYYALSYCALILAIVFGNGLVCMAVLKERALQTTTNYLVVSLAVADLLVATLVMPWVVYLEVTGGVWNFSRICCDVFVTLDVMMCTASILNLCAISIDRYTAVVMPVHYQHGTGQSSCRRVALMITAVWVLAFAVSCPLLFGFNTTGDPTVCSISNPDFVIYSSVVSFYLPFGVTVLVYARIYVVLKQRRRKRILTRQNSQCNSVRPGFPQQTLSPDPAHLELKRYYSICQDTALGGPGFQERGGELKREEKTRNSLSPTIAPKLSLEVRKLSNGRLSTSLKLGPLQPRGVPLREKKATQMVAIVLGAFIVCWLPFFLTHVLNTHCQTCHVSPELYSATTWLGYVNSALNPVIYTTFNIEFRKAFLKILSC
D(2) dopamine receptor (Homo sapiens), sequence (P14416 whole entry): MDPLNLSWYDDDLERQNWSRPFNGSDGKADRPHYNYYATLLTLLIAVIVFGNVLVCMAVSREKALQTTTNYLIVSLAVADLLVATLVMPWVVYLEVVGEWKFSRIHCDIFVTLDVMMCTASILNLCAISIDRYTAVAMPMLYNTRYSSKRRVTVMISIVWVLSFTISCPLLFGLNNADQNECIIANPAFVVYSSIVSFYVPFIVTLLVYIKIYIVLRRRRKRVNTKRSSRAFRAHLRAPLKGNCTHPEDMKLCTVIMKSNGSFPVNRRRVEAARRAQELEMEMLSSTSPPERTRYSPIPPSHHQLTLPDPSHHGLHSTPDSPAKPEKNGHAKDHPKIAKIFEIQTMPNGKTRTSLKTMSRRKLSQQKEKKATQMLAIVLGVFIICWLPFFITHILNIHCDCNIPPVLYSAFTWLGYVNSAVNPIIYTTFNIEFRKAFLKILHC
D(1B) dopamine receptor (Homo sapiens), sequence (P21918 whole entry): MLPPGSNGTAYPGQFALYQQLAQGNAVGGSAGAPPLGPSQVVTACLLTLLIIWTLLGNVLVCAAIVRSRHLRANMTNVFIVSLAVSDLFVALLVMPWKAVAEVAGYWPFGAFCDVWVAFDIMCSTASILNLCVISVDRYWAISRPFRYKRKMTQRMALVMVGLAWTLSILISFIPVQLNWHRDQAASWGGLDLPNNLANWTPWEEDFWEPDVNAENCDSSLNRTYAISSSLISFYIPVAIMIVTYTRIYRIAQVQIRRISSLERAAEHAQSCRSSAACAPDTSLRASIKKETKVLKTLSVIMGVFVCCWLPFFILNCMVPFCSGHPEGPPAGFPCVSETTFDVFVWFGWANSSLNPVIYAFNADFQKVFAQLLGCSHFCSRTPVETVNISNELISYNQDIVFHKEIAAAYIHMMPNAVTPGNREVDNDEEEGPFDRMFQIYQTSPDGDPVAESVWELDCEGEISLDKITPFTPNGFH
Histamine H4 receptor (Homo sapiens), sequence (Q9H3N8 whole entry): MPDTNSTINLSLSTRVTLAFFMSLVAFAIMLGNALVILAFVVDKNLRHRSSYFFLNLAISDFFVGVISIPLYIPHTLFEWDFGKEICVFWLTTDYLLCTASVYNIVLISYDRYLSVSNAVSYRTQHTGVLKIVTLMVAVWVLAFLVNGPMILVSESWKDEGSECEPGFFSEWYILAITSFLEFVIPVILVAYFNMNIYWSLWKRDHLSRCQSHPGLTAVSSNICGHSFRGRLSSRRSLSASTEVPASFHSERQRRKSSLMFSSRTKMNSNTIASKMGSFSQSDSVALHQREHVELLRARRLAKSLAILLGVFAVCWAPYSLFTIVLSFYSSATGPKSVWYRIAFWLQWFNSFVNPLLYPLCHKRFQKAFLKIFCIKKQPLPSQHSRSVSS

**Q.** Which Drug uptake [1] does the source give for `COc1ccc(-c2nc(N)nc3c2CCCC3C)cc1` (racemic) here?
**A.** The Drug uptake was 20.8 nM.

**Q.** And the Activity [2]?
**A.** Its Activity is “inactive”.

**Q.** And the Activity (Mus musculus [3])?
**A.** The Activity was “inactive”.

**Q.** What about the inhibition [4] of the same molecule?
**A.** Its inhibition is “inactive”.

**Q.** What about the inhibition [5] of the same molecule?
**A.** The inhibition was “inactive”.

**Q.** What about the fraction unbound [6] of the same molecule?
**A.** The fraction unbound was 0.0424.

**Q.** And the inhibition [7]?
**A.** The inhibition was “inactive”.

**Q.** And the Activity (Mus musculus [8])?
**A.** Its Activity is “inactive”.

**Q.** What about the inhibition [9] of the same molecule?
**A.** Its inhibition is “inactive”.

**Q.** What about the Tmax [10] of the same molecule?
**A.** Its Tmax is 30 min.

**Q.** And the Vd/F [11]?
**A.** The Vd/F was 28.3 L/kg.

**Q.** What about the “Ratio AUC” value [12] of the same molecule?
**A.** Its value is 85.8%.

**Q.** What about the AUClast [13] of the same molecule?
**A.** Its AUClast is 100.7 ng·h/mL.

**Q.** And the Cmax [14]?
**A.** Its Cmax is 323 ng/g.
